Measured values reported in ChEMBL document CHEMBL5335797, “Design, Synthesis, and Evaluation of New 1H-Benzo[d]imidazole Based PqsR Inhibitors as Adjuvant Therapy for Pseudomonas aeruginosa Infections” (J Med Chem, 2024).
Values belong to the molecule of their own block, whether it stands above or below them. The source made the active and inactive calls. The rule behind the calls is not given here.

How the values were obtained:
[1] = target: T1, Transcriptional regulator MvfR (Pseudomonas aeruginosa PA14) (UniProt A0A072ZLE6); assay: Antagonist activity at PqsR in wild-type Pseudomonas aeruginosa PAO1-L assessed as inhibition of pyocyanin level at 3 times IC50 incubated for 16 hrs by absorbance based assay relative to control; settings: filed as antagonist
T1 sequence (whole entry): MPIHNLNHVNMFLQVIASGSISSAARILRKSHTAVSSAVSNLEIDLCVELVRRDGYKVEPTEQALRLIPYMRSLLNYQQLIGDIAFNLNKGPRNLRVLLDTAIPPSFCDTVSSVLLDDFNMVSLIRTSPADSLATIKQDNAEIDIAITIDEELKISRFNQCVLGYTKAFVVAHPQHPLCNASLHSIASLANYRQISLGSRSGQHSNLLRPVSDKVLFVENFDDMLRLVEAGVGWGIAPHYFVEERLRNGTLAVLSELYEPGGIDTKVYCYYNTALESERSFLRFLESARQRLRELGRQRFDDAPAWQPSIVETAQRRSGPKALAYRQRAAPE

[2] = Inhibition of Pseudomonas aeruginosa pqsA-lux complex expressed in Pseudomonas aeruginosa PA14 by bioluminescent reporter assay
Method in brief: (§1)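 Reporter strains PAO1-L and PA14 carrying chromosomal mCTX::PpqsA-lux, grown in LB at 37 °C. Inhibition read as reduced luminescence. Single-point screen at 10 μM from 10 mM DMSO stock; dose–response curves in both strains; mean ± SD, n = 2.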

Pseudomonas aeruginosa [3] = assay: Inhibition of Pseudomonas aeruginosa pqsA-lux complex expressed in Pseudomonas aeruginosa PAO1-L at 10 uM by bioluminescent reporter assay; method in brief: as §1
Pseudomonas aeruginosa [4] = assay: Inhibition of Pseudomonas aeruginosa pqsA-lux complex expressed in Pseudomonas aeruginosa PA14 at 10 uM by bioluminescent reporter assay; method in brief: as §1
[5] = Inhibition of Pseudomonas aeruginosa pqsA-lux complex expressed in Pseudomonas aeruginosa PAO1-L by bioluminescent reporter assay; method in brief: as §1
A549 = assay: Cytotoxicity against human A549 cells assessed as cell viability upto 100 uM incubated for 24 hrs by resazurin reduction assay; format: toxicity, cell-based; settings: a549, 24 h
Method in brief: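 A549 cells in DMEM with 10% FBS and 1% PSN, seeded at 1 × 10^4 cells/well. Compound at 1, 50 and 100 μM in sextuplicate, 24 h at 37 °C and 5% CO2. Vehicle control 1% DMSO; positive control 100 μM K2Cr2O7. Alamar blue added for 4–6 h, fluorescence read at ex 510/em 590 nm, normalized to DMSO.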

[6] = target: T1, Transcriptional regulator MvfR (Pseudomonas aeruginosa PA14); assay: Antagonist activity at PqsR in Pseudomonas aeruginosa LESB58 clinical isolate assessed as reduction in HQNO level at 0.2 uM by LCMS/MS analysis relative to control; set-up: scale not given: the % may be the effect or the level left
[7] = target: T1, Transcriptional regulator MvfR (Pseudomonas aeruginosa PA14); assay: Antagonist activity at PqsR in Pseudomonas aeruginosa IPCD1451 clinical isolate assessed as inhibition of pyocyanin level at 200 nM incubated for 16 hrs by absorbance based assay
[8] = target: T1, Transcriptional regulator MvfR (Pseudomonas aeruginosa PA14); assay: Antagonist activity at PqsR in Pseudomonas aeruginosa IPCD48 clinical isolate assessed as inhibition of pyocyanin level at 200 nM incubated for 16 hrs by absorbance based assay; settings: filed as antagonist
[9] = target: T1, Transcriptional regulator MvfR (Pseudomonas aeruginosa PA14); assay: Antagonist activity at PqsR in Pseudomonas aeruginosa IPCD1331 clinical isolate assessed as reduction in HHQ level at 0.2 uM by LCMS/MS analysis
[10] = target: T1, Transcriptional regulator MvfR (Pseudomonas aeruginosa PA14); assay: Antagonist activity at PqsR in Pseudomonas aeruginosa IPCD1350 clinical isolate assessed as inhibition of pyocyanin level at 200 nM incubated for 16 hrs by absorbance based assay; settings: filed as antagonist
Pseudomonas aeruginosa [11] = assay: Potentiation of Tobramycin-induced antibiofilm activity in Pseudomonas aeruginosa PAO1-L at 1 uM preincubated for 16 hrs followed by tobramycin addition measured for 2 to 6 hrs by PI staining based confocal laser scanning microscopy; format: functional, organism-based; settings: time 18-22 hrs
Method in brief: (§2)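 GFP-tagged strain (pMMG) grown in RPMI-1640 with 20 mM glucose and 2 μM FeCl3. Seeded at OD600 0.01 on glass coverslips, static 1.5 h at 37 °C. Compound added at 1 μM, then shaken at 60 rpm and 37 °C for 16 h. Tobramycin 100 μg/mL plus propidium iodide 2 μM for a further 2 or 6 h. CLSM, 5 random z-stacks per coverslip.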

[12] = target: T1, Transcriptional regulator MvfR (Pseudomonas aeruginosa PA14); assay: Antagonist activity at PqsR in Pseudomonas aeruginosa IPCD48 clinical isolate assessed as reduction in PQS level at 0.2 uM by LCMS/MS analysis; settings: filed as antagonist
[13] = target: T1, Transcriptional regulator MvfR (Pseudomonas aeruginosa PA14); assay: Antagonist activity at PqsR in wild-type Pseudomonas aeruginosa PAO1-L assessed as reduction in PQS level at 0.2 uM by LCMS/MS analysis; settings: filed as antagonist
[14] = target: T1, Transcriptional regulator MvfR (Pseudomonas aeruginosa PA14); assay: Antagonist activity at PqsR in Pseudomonas aeruginosa LESB58 clinical isolate assessed as reduction in AQ level at 0.2 uM by LCMS/MS analysis; settings: filed as antagonist
[15] = target: T1, Transcriptional regulator MvfR (Pseudomonas aeruginosa PA14); assay: Antagonist activity at PqsR in wild-type Pseudomonas aeruginosa PA14 assessed as reduction in PQS level at 0.2 uM by LCMS/MS analysis; settings: filed as antagonist
[16] = target: T1, Transcriptional regulator MvfR (Pseudomonas aeruginosa PA14); assay: Antagonist activity at PqsR in Pseudomonas aeruginosa IPCD1451 clinical isolate assessed as reduction in HQNO level at 0.2 uM by LCMS/MS analysis
[17] = target: T1, Transcriptional regulator MvfR (Pseudomonas aeruginosa PA14); assay: Antagonist activity at PqsR in wild-type Pseudomonas aeruginosa PAO1-L assessed as inhibition of pyocyanin level at 200 nM incubated for 16 hrs by absorbance based assay; settings: filed as antagonist
[18] = target: T1, Transcriptional regulator MvfR (Pseudomonas aeruginosa PA14); assay: Antagonist activity at PqsR in Pseudomonas aeruginosa IPCD48 clinical isolate assessed as reduction in HQNO level at 0.2 uM by LCMS/MS analysis relative to control; set-up: scale not given: the % may be the effect or the level left
[19] = target: T1, Transcriptional regulator MvfR (Pseudomonas aeruginosa PA14); assay: Antagonist activity at PqsR in Pseudomonas aeruginosa IPCD1331 clinical isolate assessed as reduction in HQNO level at 0.2 uM by LCMS/MS analysis relative to control; set-up: scale not given: the % may be the effect or the level left
Pseudomonas aeruginosa [20] = assay: Inhibition of biofilm formation in Pseudomonas aeruginosa PAO1-L at 10 uM incubated for 6 to 24 hrs by SYTO9/PI staining based confocal laser scanning microscopy; format: functional, organism-based; settings: time 6-24 hrs
Method in brief: (§3)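 PAO1-L biofilms grown on glass coverslips in a rolling bioreactor (20 rpm) in FAB 10 mM glucose, inoculated at OD600 0.01, 30 °C for 24 h with 10 μM compound from the start. Then PBS wash and 6 or 24 h in fresh medium with 60 μg/mL ciprofloxacin, 20 μM compound, or both. LIVE/DEAD BacLight staining, CLSM; live/dead ratios against untreated.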

[21] = target: T1, Transcriptional regulator MvfR (Pseudomonas aeruginosa PA14); assay: Antagonist activity at PqsR in Pseudomonas aeruginosa IPCD1350 clinical isolate assessed as reduction in HQNO level at 0.2 uM by LCMS/MS analysis relative to control; set-up: scale not given: the % may be the effect or the level left
Pseudomonas aeruginosa [22] = assay: Inhibition of biofilm formation in GFP-labeled Pseudomonas aeruginosa PAO1-L at 1 uM incubated for 16 hrs by PI staining based confocal laser scanning microscopy; format: functional, organism-based; method in brief: as §2
[23] = target: T1, Transcriptional regulator MvfR (Pseudomonas aeruginosa PA14); assay: Antagonist activity at PqsR in Pseudomonas aeruginosa IPCD1331 clinical isolate assessed as inhibition of pyocyanin level at 200 nM incubated for 16 hrs by absorbance based assay; settings: filed as antagonist
[24] = target: T1, Transcriptional regulator MvfR (Pseudomonas aeruginosa PA14); assay: Antagonist activity at PqsR in wild-type Pseudomonas aeruginosa PAO1-L assessed as reduction in HQNO level at 0.2 uM by LCMS/MS analysis relative to control; set-up: scale not given: the % may be the effect or the level left
[25] = target: T1, Transcriptional regulator MvfR (Pseudomonas aeruginosa PA14); assay: Antagonist activity at PqsR in wild-type Pseudomonas aeruginosa PA14 assessed as inhibition of pyocyanin level at 200 nM incubated for 16 hrs by absorbance based assay; settings: filed as antagonist
Pseudomonas aeruginosa [26] = assay: Potentiation of Ciprofloxacin-induced antibiofilm activity in Pseudomonas aeruginosa PAO1-L at 10 uM incubated for 6 to 24 hrs by SYTO9/PI staining based confocal laser scanning microscopy; format: functional, organism-based; settings: time 6-24 hrs; method in brief: as §3
[27] = target: T1, Transcriptional regulator MvfR (Pseudomonas aeruginosa PA14); assay: Antagonist activity at PqsR in Pseudomonas aeruginosa LESB58 clinical isolate assessed as inhibition of pyocyanin level at 200 nM incubated for 16 hrs by absorbance based assay; settings: filed as antagonist
[28] = target: T1, Transcriptional regulator MvfR (Pseudomonas aeruginosa PA14); assay: Antagonist activity at PqsR in Pseudomonas aeruginosa IPCD1331 clinical isolate assessed as reduction in PQS level at 0.2 uM by LCMS/MS analysis
[29] = target: T1, Transcriptional regulator MvfR (Pseudomonas aeruginosa PA14); assay: Antagonist activity at PqsR in wild-type Pseudomonas aeruginosa PA14 assessed as reduction in HQNO level at 0.2 uM by LCMS/MS analysis relative to control; set-up: scale not given: the % may be the effect or the level left
[30] = target: T1, Transcriptional regulator MvfR (Pseudomonas aeruginosa PA14); assay: Antagonist activity at PqsR in Pseudomonas aeruginosa IPCD48 clinical isolate assessed as reduction in HHQ level at 0.2 uM by LCMS/MS analysis; settings: filed as antagonist
[31] = target: T1, Transcriptional regulator MvfR (Pseudomonas aeruginosa PA14); assay: Antagonist activity at PqsR in wild-type Pseudomonas aeruginosa PA14 assessed as reduction in HHQ level at 0.2 uM by LCMS/MS analysis; settings: filed as antagonist
[32] = target: T1, Transcriptional regulator MvfR (Pseudomonas aeruginosa PA14); assay: Antagonist activity at PqsR in wild-type Pseudomonas aeruginosa PAO1-L assessed as reduction in HHQ level at 0.2 uM by LCMS/MS analysis; settings: filed as antagonist

Structure (SMILES): CC(C)n1c(NCC(O)COc2ccc(CC#N)c(F)c2)nc2ccc(Cl)cc21 (stereo not given)
inhibition [1]: > 50%

Structure (SMILES): Cn1c(NCC(O)COc2ccc(CC#N)cc2)nc2cc(Cl)c(Cl)cc21 (stereo not given)
IC50 [5]: Not Active
IC50 [2]: Not Active

Structure (SMILES): Cn1c(NCC(O)COc2ccc(CC#N)cc2)nc2ccc(C(F)(F)F)cc21 (stereo not given)
IC50 ([5]; read-out: IC50): 1.5 µM
IC50 [2]: Not Active

Structure (SMILES): Cn1c(NCC(O)COc2ccc(CC#N)cc2)nc2cc(Cl)ccc21 (stereo not given)
IC50 [5]: Not Active
IC50 [2]: Not Active

Structure (SMILES): CN(C)CCn1c(NCC(O)COc2ccc(CC#N)cc2)nc2ccc(Cl)cc21 (stereo not given)
IC50 [5]: Not Active
IC50 [2]: Not Active

Structure (SMILES): N#CCc1ccc(OCC(O)CNc2nc3ccc(Cl)cc3n2C2CC2)cc1 (stereo not given)
inhibition [1]: > 50%

Structure (SMILES): N#CCc1ccc(OCC(O)CNc2nc3ccc(Cl)cc3o2)cc1 (stereo not given)
inhibition (Pseudomonas aeruginosa [3]): inactive
inhibition (Pseudomonas aeruginosa [4]): inactive

Structure (SMILES): N#CCc1ccc(OCC(O)CNc2nc3ccc(Cl)cc3s2)cc1 (stereo not given)
inhibition (Pseudomonas aeruginosa [3]): inactive
inhibition (Pseudomonas aeruginosa [4]): inactive

Structure (SMILES): CC(C)n1c(NCC(O)COc2ccc(CC#N)cc2)nc2ccc(Cl)cc21 (stereo not given)
Activity [6]: 20%
inhibition [7]: inactive
inhibition [8]: Active
Activity [9]: inactive
inhibition [10]: Active
Activity (Pseudomonas aeruginosa [11]): Active
Activity [12]: Active
Activity [13]: Active
Activity [14]: Active
Activity [15]: Active
Activity [16]: inactive
inhibition [17]: Active
Activity [18]: 20%
Activity [19]: 20%
inhibition (Pseudomonas aeruginosa [20]): inactive
Activity [21]: 20%
inhibition (Pseudomonas aeruginosa [22]): inactive
inhibition [23]: Active
Activity [24]: 20%
inhibition [25]: Active
Activity (Pseudomonas aeruginosa [26]): Active
Activity (A549): Non-Toxic
inhibition [27]: Active
Activity [28]: inactive
Activity [29]: 20%
Activity [30]: Active
Activity [31]: Active
Activity [32]: Active

Further lines, with some results ahead:

inhibition [1]: > 50%
Structure (SMILES): Cn1c(NCC(O)COc2ccc(CC#N)cc2)nc2ccc(Cl)cc21 (stereo not given)

IC50 [2]: Not Active
Structure (SMILES): CC(C)n1c(NCC(N)COc2ccc(CC#N)cc2)nc2ccc(Cl)cc21 (stereo not given)

inhibition (Pseudomonas aeruginosa [3]): inactive
inhibition (Pseudomonas aeruginosa [4]): inactive
Structure (SMILES): Cn1c(SCC(O)COc2ccc(CC#N)cc2)nc2ccc(Cl)cc21 (stereo not given)

inhibition [1]: > 50%
Structure (SMILES): N#CCc1ccc(OCC(O)CNc2nc3ccc(Cl)cc3n2CCO)cc1 (stereo not given)

inhibition [1]: > 50%
Structure (SMILES): CCn1c(NCC(O)COc2ccc(CC#N)cc2)nc2ccc(Cl)cc21 (stereo not given)

IC50 [5]: Not Active
IC50 [2]: Not Active
Structure (SMILES): CN1CCC(n2c(NCC(O)COc3ccc(CC#N)cc3)nc3ccc(Cl)cc32)CC1 (stereo not given)

inhibition [1]: > 50%
Structure (SMILES): CC(C)n1c(NCC(O)COc2ccc(CC#N)cc2F)nc2ccc(Cl)cc21 (stereo not given)
Activity (A549): Non-Toxic

IC50 [2]: Not Active
Structure (SMILES): N#CCc1ccc(OCC(O)CNc2nc3ccc(Cl)cc3n2CCOCc2ccccc2)cc1 (stereo not given)

inhibition [1]: > 50%
Structure (SMILES): COCCn1c(NCC(O)COc2ccc(CC#N)cc2)nc2ccc(Cl)cc21 (stereo not given)

inhibition [1]: > 50%
Structure (SMILES): N#CCc1ccc(OCC(O)CNc2nc3ccc(Cl)cc3n2C2CCC2)cc1 (stereo not given)
